Test results taken from ChEMBL document CHEMBL1773035, “SHAFTS: a hybrid approach for 3D molecular similarity calculation. 2. Prospective case study in the discovery of diverse p90 ribosomal S6 protein kinase 2 inhibitors to suppress cell migration” (J Med Chem, 2011).
pIC50: −log10 of the molar value. Calls of active or inactive are those of the source. The rule behind the calls is not given here.

How the values were obtained:
[1] = test system: HCT-116; experiment: Antiproliferative activity against human HCT116 cells over expressing RSK2 at 100 uM after 48 hrs by MTT assay; assay type: functional; details: HCT-116, 48 h
Method in brief: (§1)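 Formazan dissolved in DMSO, absorbance read at 570 nm. Inhibition = (1 − A570 compound/A570 control)×100. Screening concentration 100 μM (control 10 μM). IC50 from curves, ≥3 independent tests, attempted when inhibition at 100 μM exceeded 40%.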

[2] = target: T1, Ribosomal protein S6 kinase alpha-3 (Homo sapiens, UniProt P51812); experiment: Inhibition of RSK2 after 60 mins
Method in brief: (§2)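 Recombinant RSK2 (20 ng) preincubated 20 min at room temperature with compound in HEPES pH 7.4 buffer (MgCl2, EGTA, Tween 20, BGG) with 25 μM S6 peptide; started with ATP (10 μM final), 60 min at room temperature. ADP Quest fluorescence read at ex 530/em 590 nm. IC50 from curves of ≥3 independent tests, measured when inhibition at 10 μM exceeded 30%.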

[3] = test system: MDA-MB-231; experiment: Antiproliferative activity against human MDA-MB-231 cells over expressing RSK2 at 100 uM after 48 hrs by MTT assay; assay type: functional; details: MDA-MB-231, 48 h; method in brief: as §1
[4] = test system: MCF7; experiment: Antiproliferative activity against human MCF7 cells over expressing RSK2 at 100 uM after 48 hrs by MTT assay; assay type: functional; details: MCF7, 48 h; method in brief: as §1
[5] = target: Proto-oncogene tyrosine-protein kinase Src (Homo sapiens) (UniProt P12931); experiment: Inhibition of c-Src at 10 uM by ELISA based method
Method in brief: (§3)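 Tyrosine kinase profiling by ELISA-based method, ATP at Km for each enzyme; percent inhibition at 10 μM, mean of at least two independent tests.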

[6] = target: Ribosomal protein S6 kinase beta-1 (Homo sapiens) (UniProt P23443); experiment: Inhibition of p70S6K at 10 uM
Method in brief: (§4)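 Serine/threonine kinase profiling by an outside contract service following manufacturer protocols, ATP at Km for each enzyme; percent inhibition at 10 μM.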

[7] = target: Proto-oncogene tyrosine-protein kinase receptor Ret (Homo sapiens) (UniProt P07949); experiment: Inhibition of RET at 10 uM by ELISA based method; method in brief: as §3
[8] = target: Epidermal growth factor receptor (Homo sapiens) (UniProt P00533); experiment: Inhibition of EGFR at 10 uM by ELISA based method; method in brief: as §3
[9] = target: RAC-alpha serine/threonine-protein kinase (Homo sapiens) (UniProt P31749); experiment: Inhibition of AKT1 at 10 uM; method in brief: as §4
[10] = target: Mast/stem cell growth factor receptor Kit (Homo sapiens) (UniProt P10721); experiment: Inhibition of c-Kit at 10 uM by ELISA based method; method in brief: as §3
[11] = target: Platelet-derived growth factor receptor alpha (Homo sapiens) (UniProt P16234); experiment: Inhibition of PDGFRalpha at 10 uM by ELISA based method; method in brief: as §3
[12] = target: Ribosomal protein S6 kinase alpha-5 (Homo sapiens) (UniProt O75582); experiment: Inhibition of MSK1 at 10 uM; method in brief: as §4
[13] = target: Tyrosine-protein kinase ABL1 (Homo sapiens) (UniProt P00519); experiment: Inhibition of ABL at 10 uM by ELISA based method; method in brief: as §3
[14] = target: Ephrin type-A receptor 2 (Homo sapiens) (UniProt P29317); experiment: Inhibition of EPHA2 at 10 uM by ELISA based method; method in brief: as §3
[15] = target: Mitogen-activated protein kinase 3 (Homo sapiens) (UniProt P27361); experiment: Inhibition of ERK1 at 10 uM; method in brief: as §4
[16] = target: Glycogen synthase kinase-3 alpha (Homo sapiens) (UniProt P49840); experiment: Inhibition of GSK3alpha at 10 uM; method in brief: as §4
[17] = target: Vascular endothelial growth factor receptor 1 (Homo sapiens) (UniProt P17948); experiment: Inhibition of Flt1 at 10 uM by ELISA based method; method in brief: as §3
[18] = target: Mitogen-activated protein kinase 14 (Homo sapiens) (UniProt Q16539); experiment: Inhibition of p38alpha at 10 uM; method in brief: as §4
[19] = target: Vascular endothelial growth factor receptor 2 (Homo sapiens) (UniProt P35968); experiment: Inhibition of KDR at 10 uM by ELISA based method; method in brief: as §3
[20] = target: Mitogen-activated protein kinase 9 (Homo sapiens) (UniProt P45984); experiment: Inhibition of JNK2 at 10 uM; method in brief: as §4
[21] = test system: HCT-116; experiment: Antiproliferative activity against human HCT116 cells over expressing RSK2 after 48 hrs by MTT assay; assay type: functional, cell-based; details: HCT-116, 48 h; method in brief: as §1
[22] = target: 3-phosphoinositide-dependent protein kinase 1 (Homo sapiens) (UniProt O15530); experiment: Inhibition of PDK1 at 10 uM
[23] = target: Serine/threonine-protein kinase pim-1 (Homo sapiens) (UniProt P11309); experiment: Inhibition of PIM1 at 10 uM; method in brief: as §4
[24] = target: Fibroblast growth factor receptor 1 (Homo sapiens) (UniProt P11362); experiment: Inhibition of FGFR1 at 10 uM by ELISA based method; method in brief: as §3
[25] = test system: MDA-MB-231; experiment: Antiproliferative activity against human MDA-MB-231 cells over expressing RSK2 after 48 hrs by MTT assay; assay type: functional, cell-based; details: MDA-MB-231, 48 h; method in brief: as §1
[26] = target: Platelet-derived growth factor receptor beta (Homo sapiens) (UniProt P09619); experiment: Inhibition of PDGFRbeta at 10 uM by ELISA based method; method in brief: as §3
[27] = target: T1, Ribosomal protein S6 kinase alpha-3; experiment: Inhibition of RSK2 at 10 uM; method in brief: as §2
[28] = test system: MCF7; experiment: Antiproliferative activity against human MCF7 cells over expressing RSK2 after 48 hrs by MTT assay; assay type: functional, cell-based; details: MCF7, 48 h; method in brief: as §1
[29] = test system: MDA-MB-231; experiment: Antimigratory activity against human MDA-MB-231 cells at 5 uM after 48 hrs by wound-healing assay; assay type: functional, cell-based
Method in brief: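 MDA-MB-231 grown 24 h to confluence in six-well plates, monolayer scratched with a pipet tip, washed, then kept in serum-free DMEM with compound (0.5 and 5 μM) for 48 h; migration photographed by phase-contrast microscopy at 0 and 48 h.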

[30] = target: Protein kinase C alpha type (Homo sapiens) (UniProt P17252); experiment: Inhibition of PKCalpha at 10 uM; method in brief: as §4
[31] = target: Ribosomal protein S6 kinase beta-1 (Homo sapiens) (UniProt P23443); experiment: Inhibition of p70S6K at 1 uM
[32] = target: Ribosomal protein S6 kinase alpha-5 (Homo sapiens) (UniProt O75582); details: 1 uM
[33] = target: Mitogen-activated protein kinase 8 (Homo sapiens) (UniProt P45983); experiment: Inhibition of JNK1 at 1 uM
[34] = test system: MCF7; experiment: Antiproliferative activity against human MCF7 cells over expressing RSK2 at 10 uM after 48 hrs by MTT assay; assay type: functional; details: MCF7, 48 h
[35] = target: Mitogen-activated protein kinase 14 (Homo sapiens) (UniProt Q16539); experiment: Inhibition of p38alpha at 1 uM
[36] = target: 3-phosphoinositide-dependent protein kinase 1 (Homo sapiens) (UniProt O15530); experiment: Inhibition of PDK1 at 1 uM
[37] = test system: HCT-116; experiment: Antiproliferative activity against human HCT116 cells over expressing RSK2 at 10 uM after 48 hrs by MTT assay; assay type: functional; details: HCT-116, 48 h
[38] = target: T1, Ribosomal protein S6 kinase alpha-3; details: 1 uM
[39] = target: Protein kinase C alpha type (Homo sapiens) (UniProt P17252); experiment: Inhibition of PKCalpha at 1 uM
[40] = test system: MDA-MB-231; experiment: Antiproliferative activity against human MDA-MB-231 cells over expressing RSK2 at 10 uM after 48 hrs by MTT assay; assay type: functional; details: MDA-MB-231, 48 h
[41] = target: Mitogen-activated protein kinase 1 (Homo sapiens) (UniProt P28482); experiment: Inhibition of ERK2 at 1 uM

Chain of Mast/stem cell growth factor receptor Kit (Homo sapiens) (P10721 whole entry): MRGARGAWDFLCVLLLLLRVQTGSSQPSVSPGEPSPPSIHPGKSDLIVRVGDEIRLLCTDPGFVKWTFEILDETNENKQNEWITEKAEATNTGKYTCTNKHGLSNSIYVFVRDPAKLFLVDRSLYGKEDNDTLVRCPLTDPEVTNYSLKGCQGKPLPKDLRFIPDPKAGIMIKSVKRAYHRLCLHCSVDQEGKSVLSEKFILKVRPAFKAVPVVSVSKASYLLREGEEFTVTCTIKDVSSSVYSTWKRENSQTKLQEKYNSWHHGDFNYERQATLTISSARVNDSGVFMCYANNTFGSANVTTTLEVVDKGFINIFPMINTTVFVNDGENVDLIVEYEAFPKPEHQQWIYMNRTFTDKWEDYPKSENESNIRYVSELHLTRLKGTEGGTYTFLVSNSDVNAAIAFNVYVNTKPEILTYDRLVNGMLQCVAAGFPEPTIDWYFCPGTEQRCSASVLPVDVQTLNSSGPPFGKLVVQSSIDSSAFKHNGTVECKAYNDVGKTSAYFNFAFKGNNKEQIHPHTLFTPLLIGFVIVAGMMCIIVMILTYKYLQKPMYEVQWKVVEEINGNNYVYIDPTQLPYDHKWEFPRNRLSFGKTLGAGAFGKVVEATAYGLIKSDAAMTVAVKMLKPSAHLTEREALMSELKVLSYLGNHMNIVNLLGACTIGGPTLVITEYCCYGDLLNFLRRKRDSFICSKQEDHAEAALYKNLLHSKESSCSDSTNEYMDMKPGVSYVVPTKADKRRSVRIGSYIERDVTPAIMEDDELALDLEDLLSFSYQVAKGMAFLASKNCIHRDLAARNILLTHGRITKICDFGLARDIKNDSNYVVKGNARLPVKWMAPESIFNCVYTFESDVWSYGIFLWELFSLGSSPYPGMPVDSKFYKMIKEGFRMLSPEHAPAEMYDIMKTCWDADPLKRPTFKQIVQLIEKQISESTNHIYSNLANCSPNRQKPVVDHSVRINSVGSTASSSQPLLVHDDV
Chain of Epidermal growth factor receptor (Homo sapiens) (P00533 whole entry): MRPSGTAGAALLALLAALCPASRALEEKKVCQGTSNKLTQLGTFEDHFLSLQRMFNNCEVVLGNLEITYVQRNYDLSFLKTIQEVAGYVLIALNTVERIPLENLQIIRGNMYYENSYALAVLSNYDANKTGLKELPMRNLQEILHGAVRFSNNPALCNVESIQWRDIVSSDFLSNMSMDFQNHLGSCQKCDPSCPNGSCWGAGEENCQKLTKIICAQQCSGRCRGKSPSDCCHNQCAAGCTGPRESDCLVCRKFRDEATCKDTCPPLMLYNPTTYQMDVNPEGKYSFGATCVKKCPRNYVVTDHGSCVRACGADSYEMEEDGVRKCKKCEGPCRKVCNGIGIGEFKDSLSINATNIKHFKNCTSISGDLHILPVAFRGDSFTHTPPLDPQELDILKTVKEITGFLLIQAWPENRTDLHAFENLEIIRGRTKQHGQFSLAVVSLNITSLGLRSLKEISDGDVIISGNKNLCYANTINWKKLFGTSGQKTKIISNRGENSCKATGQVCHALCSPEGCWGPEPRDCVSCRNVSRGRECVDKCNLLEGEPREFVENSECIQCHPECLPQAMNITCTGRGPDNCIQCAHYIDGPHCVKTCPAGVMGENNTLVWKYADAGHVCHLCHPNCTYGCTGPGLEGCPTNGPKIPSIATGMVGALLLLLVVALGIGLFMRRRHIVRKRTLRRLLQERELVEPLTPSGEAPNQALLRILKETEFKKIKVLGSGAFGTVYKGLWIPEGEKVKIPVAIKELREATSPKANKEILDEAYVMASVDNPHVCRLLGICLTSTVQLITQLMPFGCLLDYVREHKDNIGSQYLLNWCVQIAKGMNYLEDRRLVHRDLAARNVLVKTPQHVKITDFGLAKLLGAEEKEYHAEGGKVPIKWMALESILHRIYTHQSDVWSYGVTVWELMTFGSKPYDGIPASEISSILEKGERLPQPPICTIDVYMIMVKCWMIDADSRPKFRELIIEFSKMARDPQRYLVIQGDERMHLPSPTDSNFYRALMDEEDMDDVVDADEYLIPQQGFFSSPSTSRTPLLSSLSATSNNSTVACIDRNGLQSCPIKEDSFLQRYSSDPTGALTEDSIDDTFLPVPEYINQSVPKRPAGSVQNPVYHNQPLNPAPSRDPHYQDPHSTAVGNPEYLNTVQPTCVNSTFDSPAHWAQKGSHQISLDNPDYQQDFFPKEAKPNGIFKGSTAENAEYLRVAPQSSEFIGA
Chain of Fibroblast growth factor receptor 1 (Homo sapiens) (P11362 22-822 limits assumed): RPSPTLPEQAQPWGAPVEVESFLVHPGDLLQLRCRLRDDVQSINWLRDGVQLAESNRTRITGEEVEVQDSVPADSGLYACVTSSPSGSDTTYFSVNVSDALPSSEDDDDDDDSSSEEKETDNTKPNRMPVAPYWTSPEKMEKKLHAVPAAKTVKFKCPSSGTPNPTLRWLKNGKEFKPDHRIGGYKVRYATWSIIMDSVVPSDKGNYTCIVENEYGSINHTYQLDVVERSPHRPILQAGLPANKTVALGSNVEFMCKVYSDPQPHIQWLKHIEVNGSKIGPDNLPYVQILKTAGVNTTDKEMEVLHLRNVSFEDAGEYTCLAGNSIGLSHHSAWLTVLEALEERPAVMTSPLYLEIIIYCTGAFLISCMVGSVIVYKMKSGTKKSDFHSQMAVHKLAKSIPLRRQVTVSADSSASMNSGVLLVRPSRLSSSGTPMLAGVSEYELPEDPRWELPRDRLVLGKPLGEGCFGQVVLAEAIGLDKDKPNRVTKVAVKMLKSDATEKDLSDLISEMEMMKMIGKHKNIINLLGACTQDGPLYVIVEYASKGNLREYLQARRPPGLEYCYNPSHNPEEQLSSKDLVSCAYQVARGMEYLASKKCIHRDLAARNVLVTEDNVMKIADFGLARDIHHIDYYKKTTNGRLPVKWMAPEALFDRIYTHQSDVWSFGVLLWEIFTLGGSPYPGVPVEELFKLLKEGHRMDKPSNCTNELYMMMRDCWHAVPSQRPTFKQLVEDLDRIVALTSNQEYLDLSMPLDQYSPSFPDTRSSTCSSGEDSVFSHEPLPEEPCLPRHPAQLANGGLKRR
Chain of Platelet-derived growth factor receptor alpha (Homo sapiens) (P16234 whole entry): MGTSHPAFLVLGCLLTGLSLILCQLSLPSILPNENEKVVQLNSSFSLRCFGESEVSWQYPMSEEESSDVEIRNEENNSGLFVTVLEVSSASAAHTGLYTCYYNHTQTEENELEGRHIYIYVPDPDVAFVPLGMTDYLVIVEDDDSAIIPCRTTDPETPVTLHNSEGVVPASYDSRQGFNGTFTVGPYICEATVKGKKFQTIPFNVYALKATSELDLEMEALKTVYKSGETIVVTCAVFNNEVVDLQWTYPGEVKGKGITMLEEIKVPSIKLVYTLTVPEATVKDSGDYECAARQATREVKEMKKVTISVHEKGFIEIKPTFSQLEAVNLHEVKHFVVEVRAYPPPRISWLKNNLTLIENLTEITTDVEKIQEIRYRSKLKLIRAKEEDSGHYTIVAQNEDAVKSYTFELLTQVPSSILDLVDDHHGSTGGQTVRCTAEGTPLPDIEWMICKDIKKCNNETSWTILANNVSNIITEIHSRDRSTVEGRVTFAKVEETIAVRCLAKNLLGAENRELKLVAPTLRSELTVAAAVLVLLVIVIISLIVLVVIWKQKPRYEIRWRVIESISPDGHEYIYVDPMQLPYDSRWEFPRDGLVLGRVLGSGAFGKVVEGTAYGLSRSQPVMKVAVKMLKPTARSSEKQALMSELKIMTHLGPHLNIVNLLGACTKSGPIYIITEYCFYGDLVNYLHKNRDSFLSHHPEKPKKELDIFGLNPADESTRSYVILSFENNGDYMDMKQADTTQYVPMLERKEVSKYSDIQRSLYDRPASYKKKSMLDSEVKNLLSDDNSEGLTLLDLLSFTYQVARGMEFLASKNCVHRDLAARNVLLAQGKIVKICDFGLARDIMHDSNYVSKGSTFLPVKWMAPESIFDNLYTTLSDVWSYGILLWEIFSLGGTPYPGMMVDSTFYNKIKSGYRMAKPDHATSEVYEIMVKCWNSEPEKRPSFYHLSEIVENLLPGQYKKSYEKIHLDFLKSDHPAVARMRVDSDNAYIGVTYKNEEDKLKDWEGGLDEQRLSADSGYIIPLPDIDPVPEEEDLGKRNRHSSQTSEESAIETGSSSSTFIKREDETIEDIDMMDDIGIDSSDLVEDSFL
Chain of Ribosomal protein S6 kinase alpha-5 (Homo sapiens) (O75582 whole entry, looked up): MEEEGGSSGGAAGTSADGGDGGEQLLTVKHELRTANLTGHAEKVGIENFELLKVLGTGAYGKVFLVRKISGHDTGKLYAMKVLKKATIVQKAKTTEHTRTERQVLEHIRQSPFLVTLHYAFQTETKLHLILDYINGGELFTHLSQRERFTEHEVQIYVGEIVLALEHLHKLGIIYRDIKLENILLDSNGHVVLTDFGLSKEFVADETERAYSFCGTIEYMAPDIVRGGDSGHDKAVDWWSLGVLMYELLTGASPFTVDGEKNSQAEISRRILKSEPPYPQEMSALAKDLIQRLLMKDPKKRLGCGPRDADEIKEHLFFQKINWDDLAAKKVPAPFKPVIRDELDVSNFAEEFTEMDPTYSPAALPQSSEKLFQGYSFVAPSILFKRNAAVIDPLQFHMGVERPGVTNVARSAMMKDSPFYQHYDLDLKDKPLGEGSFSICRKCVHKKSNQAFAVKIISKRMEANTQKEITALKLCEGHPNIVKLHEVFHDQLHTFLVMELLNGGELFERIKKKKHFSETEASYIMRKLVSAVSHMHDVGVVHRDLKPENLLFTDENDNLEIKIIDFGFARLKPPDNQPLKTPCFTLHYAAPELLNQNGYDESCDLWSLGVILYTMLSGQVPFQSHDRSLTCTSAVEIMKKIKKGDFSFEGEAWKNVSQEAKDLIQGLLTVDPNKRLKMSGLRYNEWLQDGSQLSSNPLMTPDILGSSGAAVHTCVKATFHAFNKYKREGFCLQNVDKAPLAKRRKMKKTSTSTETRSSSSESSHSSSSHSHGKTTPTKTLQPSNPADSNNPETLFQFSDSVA

| Structure (SMILES) | pIC50 [2] | inhibition [5] | inhibition [7] | inhibition [8] | inhibition [10] | inhibition [11] | inhibition [13] | inhibition [14] | inhibition [17] | inhibition [19] | pIC50 [21] | inhibition [24] | pIC50 [25] | inhibition [26] | pIC50 [28] | inhibition at 100 µM [1] | inhibition at 100 µM [3] | inhibition at 100 µM [4] | further results |
| --- | --- | --- | --- | --- | --- | --- | --- | --- | --- | --- | --- | --- | --- | --- | --- | --- | --- | --- | --- |
| Cc1cc(N)cc2[nH]c(-c3ccccc3)nc12 | 5.97 |  |  |  |  |  |  |  |  |  |  |  |  |  |  | 32.6% | 45.8% | 21.3% |  |
| Clc1ccc2c(c1)SNC(c1ccccc1)=N2 | 5.54 |  |  |  |  |  |  |  |  |  |  |  |  |  |  | 6.5% | 0% | 3.6% |  |
| Oc1ccc(NCn2nnc3ccccc32)cc1 | 6.32 | 14.2% | 10% | 32.4% | 15.6% | -6.9% | 8.6% | 38.2% | 2.4% | 16.9% | 4.25 | 31.3% | 4.83 | 55.2% | 4.75 | 91.6% | 98.8% | 97% | inhibition [6]: 6.9%; inhibition [9]: 8.6%; inhibition [12]: 10.1%; inhibition [15]: 2.8%; inhibition [16]: 29.3%; inhibition [18]: 13%; inhibition [20]: 11%; inhibition [22]: -5.8%; inhibition [23]: 0.7%; inhibition [27]: 89.2% |
| Cn1cc(C2=C(c3cn(CCCSC(=N)N)c4ccccc34)C(=O)NC2=O)c2ccccc21 [BISINDOLYLMALEIMIDE IX] | 8.00 | 37.4% | 71.8% | 36.6% | 58% | 32.6% | 37.9% | 70.7% | 73.2% | 74.4% | 6.08 | 61.2% | 5.75 | 32.4% | 5.71 |  |  |  | inhibition [31]: 94%; inhibition [32]: 98%; inhibition [33]: 5%; inhibition at 10 µM [34]: 95.3%; inhibition [35]: 16%; inhibition [36]: 16%; inhibition at 10 µM [37]: 95.2%; inhibition [38]: 98%; inhibition [39]: 97%; inhibition at 10 µM [40]: 97.1%; inhibition [41]: 3% |
| O=c1[nH]c(=O)c2ncc(-c3ccc(O)cc3)nc2[nH]1 | 4.84 |  |  |  |  |  |  |  |  |  |  |  |  |  |  |  |  |  |  |

The next lines start with results.

| pIC50 [2] | inhibition [5] | inhibition [7] | inhibition [8] | inhibition [10] | inhibition [11] | inhibition [13] | inhibition [14] | inhibition [17] | inhibition [19] | pIC50 [21] | inhibition [24] | pIC50 [25] | inhibition [26] | pIC50 [28] | Structure (SMILES) | inhibition at 100 µM [1] | inhibition at 100 µM [3] | inhibition at 100 µM [4] | further results |
| --- | --- | --- | --- | --- | --- | --- | --- | --- | --- | --- | --- | --- | --- | --- | --- | --- | --- | --- | --- |
| 4.82 |  |  |  |  |  |  |  |  |  |  |  |  |  |  | Cc1c(O)ccc(/N=N/c2ccc(S(=O)(=O)O)cc2)c1C |  |  |  |  |
|  | 8.2% | 0.6% | 44.9% | 11.5% | 1.4% | 7.4% | 24% | 12.5% | 21.9% | 4.52 | 15.5% | 4.79 | 62.8% | 4.59 | Cc1c(N)ccc2[nH]c(-c3ccc(N)cc3)nc12 | 89.6% | 89.2% | 98.3% | inhibition [6]: 6.2%; inhibition [9]: -2.5%; inhibition [12]: 3.1%; inhibition [15]: -4.4%; inhibition [16]: 3.5%; inhibition [18]: 2.7%; inhibition [20]: -1.4%; inhibition [23]: 86.8%; Activity [29]: Active; inhibition [30]: -0.4%; inhibition [27]: 95.5% |
| 5.46 |  |  |  |  |  |  |  |  |  |  |  |  |  |  | O=C(O)c1ccc(/N=N/c2ccc(O)c3ncccc23)cc1 | 28.4% | 22.2% | 36.7% |  |
| 6.49 |  |  |  |  |  |  |  |  |  |  |  |  |  |  | Cc1c(N)ccc2nc(-c3ccc(N)cc3)[nH]c12 |  |  |  |  |
